Source: ChEMBL document CHEMBL2440032, “Synthesis of sterically encumbered 11β-aminoprogesterone derivatives and evaluation as 11β-hydroxysteroid dehydrogenase inhibitors and mineralocorticoid receptor antagonists” (Bioorg Med Chem, 2013)
Active and inactive are the calls of the source. No cut-off for these calls is given here.

Key:
[1] = biological target: T1, 11-beta-hydroxysteroid dehydrogenase type 2 (Homo sapiens, UniProt P80365); assay: Inhibition of human recombinant 11beta-HSD2 expressed in HEK293 cells assessed as inhibition of [1,2,6,7-3H]-cortisol to [3H]cortisone preincubated for 10 mins before substrate addition by scintillation counting; type: cell-based
T1 sequence (P80365 whole entry): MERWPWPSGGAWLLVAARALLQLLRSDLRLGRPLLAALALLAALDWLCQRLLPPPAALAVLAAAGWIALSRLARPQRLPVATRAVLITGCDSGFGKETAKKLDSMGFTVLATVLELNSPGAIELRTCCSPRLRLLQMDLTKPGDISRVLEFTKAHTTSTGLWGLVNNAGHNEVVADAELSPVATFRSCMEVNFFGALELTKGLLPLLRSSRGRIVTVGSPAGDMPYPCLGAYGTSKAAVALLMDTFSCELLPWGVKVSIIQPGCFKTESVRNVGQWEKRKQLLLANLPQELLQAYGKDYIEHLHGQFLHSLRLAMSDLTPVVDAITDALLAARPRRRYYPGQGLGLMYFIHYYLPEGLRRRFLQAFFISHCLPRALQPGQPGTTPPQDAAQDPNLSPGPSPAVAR

[2] = biological target: T2, 11-beta-hydroxysteroid dehydrogenase 1 (Homo sapiens, UniProt P28845); assay: Inhibition of human recombinant 11beta-HSD1 expressed in HEK293 cells assessed as inhibition of [1,2,-3H]-cortisone to [3H]cortisol preincubated for 10 mins before substrate addition by scintillation counting; type: cell-based
Procedure, shortened: (§1)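 Lysates of HEK-293 cells expressing human 11βHSD1, in buffer with 1 mM MgCl2, 250 mM sucrose and 20 mM Tris–HCl pH 7.4, sonicated and used at once. Incubated 10 min at 37 °C with 200 nM [1,2-3H]cortisone and 500 µM NADPH. Stopped with excess unlabeled cortisone/cortisol in methanol, then TLC separation and scintillation counting for substrate conversion. Three independent experiments.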
Target sequence in this assay (P28845 whole entry): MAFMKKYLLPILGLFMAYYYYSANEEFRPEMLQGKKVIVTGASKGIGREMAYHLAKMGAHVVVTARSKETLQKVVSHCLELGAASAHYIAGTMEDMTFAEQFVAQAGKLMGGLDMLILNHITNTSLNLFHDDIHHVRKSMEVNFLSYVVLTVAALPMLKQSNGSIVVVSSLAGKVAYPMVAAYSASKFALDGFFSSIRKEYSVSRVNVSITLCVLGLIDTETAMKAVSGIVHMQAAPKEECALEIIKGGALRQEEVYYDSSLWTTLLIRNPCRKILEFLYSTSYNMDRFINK

[3] = biological target: T2, 11-beta-hydroxysteroid dehydrogenase 1; assay: Inhibition of human recombinant 11beta-HSD1 expressed in HEK293 cells assessed as inhibition of [1,2,-3H]-cortisone to [3H]cortisol preincubated at 10 uM for 10 mins before substrate addition by scintillation counting; type: cell-based; procedure, shortened: as §1
Target sequence in this assay (P28845 whole entry, looked up): as the sequence (P28845 whole entry) above

[4] = biological target: T3, Mineralocorticoid receptor (Homo sapiens, UniProt P08235); assay: (§2) Transactivation of human recombinant mineralocorticoid receptor expressed in HEK-293 cells after 24 hrs […]; type: cell-based, HEK293
T3 sequence (P08235 whole entry): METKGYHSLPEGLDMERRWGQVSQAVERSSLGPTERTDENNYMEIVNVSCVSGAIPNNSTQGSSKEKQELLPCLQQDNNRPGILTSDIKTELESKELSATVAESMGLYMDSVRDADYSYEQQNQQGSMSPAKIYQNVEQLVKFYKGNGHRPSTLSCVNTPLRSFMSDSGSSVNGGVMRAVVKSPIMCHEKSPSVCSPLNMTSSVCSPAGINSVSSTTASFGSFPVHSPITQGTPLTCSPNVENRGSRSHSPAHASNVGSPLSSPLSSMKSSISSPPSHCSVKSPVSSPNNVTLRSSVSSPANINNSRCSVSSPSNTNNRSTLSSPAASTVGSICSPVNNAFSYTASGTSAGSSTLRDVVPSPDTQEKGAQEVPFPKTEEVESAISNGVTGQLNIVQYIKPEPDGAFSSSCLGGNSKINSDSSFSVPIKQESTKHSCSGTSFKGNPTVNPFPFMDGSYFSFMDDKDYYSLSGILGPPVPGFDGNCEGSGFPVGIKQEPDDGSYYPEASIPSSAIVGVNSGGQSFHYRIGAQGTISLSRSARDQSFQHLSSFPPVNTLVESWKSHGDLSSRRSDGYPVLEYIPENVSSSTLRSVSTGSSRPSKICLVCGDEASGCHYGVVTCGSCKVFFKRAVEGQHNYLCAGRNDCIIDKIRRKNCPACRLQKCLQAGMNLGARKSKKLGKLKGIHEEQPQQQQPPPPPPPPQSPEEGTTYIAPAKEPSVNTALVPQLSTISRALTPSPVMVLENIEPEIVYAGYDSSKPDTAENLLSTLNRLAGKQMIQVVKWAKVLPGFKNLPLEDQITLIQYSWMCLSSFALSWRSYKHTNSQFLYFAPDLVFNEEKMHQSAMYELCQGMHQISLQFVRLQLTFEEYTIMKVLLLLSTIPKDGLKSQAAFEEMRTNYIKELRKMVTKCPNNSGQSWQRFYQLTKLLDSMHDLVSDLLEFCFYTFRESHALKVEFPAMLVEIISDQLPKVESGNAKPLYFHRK
Procedure, shortened: (§3)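 HEK-293 cells, 150,000 per well, plated for 24 h, then calcium-phosphate transfected with pMMTV-lacZ β-galactosidase reporter, pCMV-LUC luciferase control and human MR plasmid. Cells were washed with charcoal-treated DMEM containing 10% FBS, then exposed to a range of compound concentrations with or without 10 nM aldosterone. Readout was β-galactosidase normalized to luciferase, relative to vehicle. Three independent experiments.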

[5] = biological target: T4, Mineralocorticoid receptor (Homo sapiens) (UniProt P08235); assay: (§4) Antagonist activity at human recombinant mineralocorticoid receptor expressed in HEK-293 cells after 24 hrs assessed as inhibition of aldosterone-induced receptor activity by […]; type: cell-based; conditions: HEK293; procedure, shortened: as §3
T4 sequence (whole entry): T3 sequence (P08235 whole entry)

[6] = biological target: T4, Mineralocorticoid receptor (Homo sapiens); assay: as §2; type: cell-based; conditions: HEK293; procedure, shortened: as §3
[7] = biological target: T3, Mineralocorticoid receptor; assay: as §4; type: cell-based, HEK293; procedure, shortened: as §3
[8] = biological target: T3, Mineralocorticoid receptor; assay: Transactivation of wild-type human recombinant mineralocorticoid receptor expressed in COS7 cells after 24 hrs by luciferase reporter gene assay; type: cell-based, COS-7

| SMILES | IC50 [1] [nM] | inhibition [3] [%] | further results |
| --- | --- | --- | --- |
| CC(=O)[C@H]1CC[C@H]2[C@@H]3CCC4=CC(=O)CC[C@]4(C)[C@H]3[C@@H](NCC(=O)O)C[C@]12C | 2690 |  |  |
| CC(=O)[C@H]1CC[C@H]2[C@@H]3CCC4=CC(=O)CC[C@]4(C)[C@H]3[C@@H](N)C[C@]12C [11BETA-AMINOPROGESTERONE] | 2200 |  |  |
| CCOC(=O)/C(CN[C@H]1C[C@]2(C)[C@@H](C(C)=O)CC[C@H]2[C@@H]2CCC3=CC(=O)CC[C@]3(C)[C@H]21)=N\O | 1050 | > 70 | IC50 [2]: 640 nM |
| CC(=O)[C@H]1CC[C@H]2[C@@H]3CCC4=CC(=O)CC[C@]4(C)[C@H]3[C@@H](NC[C@@H](CO)NC(=O)OC(C)(C)C)C[C@]12C | 4210 | < 70 |  |
| CC(=O)[C@H]1CC[C@H]2[C@@H]3CCC4=CC(=O)CC[C@]4(C)[C@H]3[C@@H](NC[C@@H](N)C(=O)O)C[C@]12C |  |  | EC50 [4]: 4100 nM; inhibition [5]: inactive |
| CC(=O)[C@H]1CC[C@H]2[C@@H]3CCC4=CC(=O)CC[C@]4(C)[C@H]3[C@H](O)C[C@]12C |  | > 70 | IC50 [2]: 630 nM |
| CC(=O)[C@H]1CC[C@H]2[C@@H]3CCC4=CC(=O)CC[C@]4(C)[C@H]3[C@@H](NS(=O)(=O)c3ccccc3[N+](=O)[O-])C[C@]12C |  |  | Activity [6]: inactive; IC50 [7]: 10900 nM |
| CC(=O)[C@H]1CC[C@H]2[C@@H]3CCC4=CC(=O)CC[C@]4(C)[C@H]3[C@@H](NCC(=O)OC(C)(C)C)C[C@]12C | 2410 |  |  |
| CC(=O)[C@H]1CC[C@H]2[C@@H]3CCC4=CC(=O)CC[C@]4(C)[C@H]3[C@@H](N=[N+]=[N-])C[C@]12C [11BETA-AZIDOPROGESTERONE] |  |  | Activity [6]: inactive; IC50 [7]: 3500 nM |
| CC(=O)[C@H]1CC[C@H]2[C@@H]3CCC4=CC(=O)CC[C@]4(C)[C@H]3[C@@H](NC[C@H](N)C(=O)O)C[C@]12C | 6760 | < 70 |  |
| CC(=O)[C@H]1CC[C@H]2[C@@H]3CCC4=CC(=O)CC[C@]4(C)[C@H]3[C@@H](O)C[C@]12C [11BETA-HYDROXYPROGESTERONE] |  | > 70 | EC50 [8]: 50 nM; EC50 [4]: 14000 nM; inhibition [5]: inactive; IC50 [2]: 1160 nM |
| CC(=O)[C@H]1CC[C@H]2[C@@H]3CCC4=CC(=O)CC[C@]4(C)[C@H]3[C@@H](NC[C@H]3COC(C)(C)N3C(=O)OC(C)(C)C)C[C@]12C | 5850 | < 70 |  |
